The source made the active and inactive calls. The rule behind the calls is not given here.
Experiments:
[1] = biological target: Serine/threonine-protein kinase PAK 1 (Homo sapiens, UniProt Q13153); test: Inhibition of human PAK1
In short: (§1)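 Recombinant human protein kinases screened through the Eurofins KinaseProfiler service. IC50 values are means of two independent experiments.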

[2] = Terminal half life in Sprague-Dawley rat at 10 mg/kg, po by LC/MS analysis; type: ADME, organism-based; design: dose 10 mg/kg, route oral; conditions: in vivo, read-out: beta t1/2 (converted)
In short: (§2)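 Male Sprague-Dawley rats fitted with jugular vein catheters and fasted overnight, then given a single 10 mg/kg oral gavage dose; n=5. Serial blood samples were spun at once to plasma and analysed by LC-MS/MS. Noncompartmental parameters were fitted.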

Rattus norvegicus = test: AUC (0 to infinity) in Sprague-Dawley rat at 10 mg/kg, po by LC/MS analysis; type: ADME, organism-based, Plasma; design: time infinity, dose 10 mg/kg, route oral; conditions: in vivo
In short: (§3)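 Single oral gavage dose in male Sprague-Dawley rats fasted overnight; serial blood drawn via surgically placed jugular vein catheters at set times, plasma separated at once and measured by HPLC-MS/MS; noncompartmental parameters fitted; n=5.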

[3] = biological target: Mitogen-activated protein kinase 1 (Homo sapiens, UniProt P28482); test: Inhibition of human MAPK1; in short: as §1
MDA-MB-453 = test: Cytotoxicity against human MDA-MB-453 cells assessed as cell viability after 72 hrs by MTT assay; type: functional, cell-based; conditions: MDA-MB-453, 72 h
MDA-MB-231 [4] = test: Cell cycle arrest in human MDA-MB-231 cells assessed as accumulation at G0/G1 phase at 0.1 to 0.3 uM after 24 to 48 hrs by flow cytometric analysis; type: functional, cell-based
[5] = biological target: RAC-alpha serine/threonine-protein kinase (Homo sapiens, UniProt P31749); test: Inhibition of human PKBalpha; in short: as §1
MDA-MB-231 [6] = test: Induction of apoptosis in human MDA-MB-231 cells assessed as late apoptotic cells at 0.03 uM after 48 hrs by annexin V-FITC/propidium iodide staining-based flow cytometric analysis (reference value: 4.25%); type: functional
MDA-MB-231 [7] = test: Induction of apoptosis in human MDA-MB-231 cells assessed as late apoptotic cells at 0.3 uM after 24 hrs by annexin V-FITC/propidium iodide staining-based flow cytometric analysis (reference value: 2.67%); type: functional
MDA-MB-231 [8] = test: Antitumor activity against human MDA-MB-231 cells xenografted in SCID mouse assessed as increase in number of apoptotic cells in tumor at 30 mg/kg/day, po administered for 18 days measured post last dose by TUNEL assay; type: functional, organism-based
In short: (§4)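 SCID mice carrying subcutaneous MDA-MB-231 xenografts received oral dosing once daily for 18 days (vehicle 25% PEG400 plus 5% DMSO in sterile water); at the end, tumors formalin-fixed and paraffin-embedded, 4–8 μm sections immunostained (Ki67, phospho-proteins) or TUNEL/AP-Red labelled, and compared with control.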

MDA-MB-231 [9] = test: Inhibition of ERK phosphorylation in human MDA-MB-231 cells at 0.001 to 1 uM after 20 hrs by Western blot analysis; type: cell-based
In short: (§5)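 MDA-MB-231 cells exposed to a concentration series for 20 h at 37 °C, then washed in ice-cold saline and lysed in RIPA buffer with protease cocktail. Lysates were cleared at 12 000 rpm for 10 min at 4 °C and protein measured by Bradford. Equal protein was run on SDS-PAGE, transferred to PVDF and immunoblotted for phospho-proteins.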

MDA-MB-231 [10] = test: Induction of apoptosis in human MDA-MB-231 cells assessed as late apoptotic cells at 0.03 uM after 24 hrs by annexin V-FITC/propidium iodide staining-based flow cytometric analysis (reference value: 2.67%); type: functional
MDA-MB-231 [11] = test: Induction of apoptosis in human MDA-MB-231 cells assessed as viable cells at 0.03 uM after 48 hrs by annexin V-FITC/propidium iodide staining-based flow cytometric analysis (reference value: 94.4%); type: functional; conditions: MDA-MB-231, 48 h, read-out: Activity
In short: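 MDA-MB-231 cells (ATCC; medium with 10% FBS, 37 °C, 5% CO2) plated at 2 × 10^5 per six-well well and treated with a range of concentrations for 24 and 48 h at 37 °C. Cells harvested, washed with ice-cold PBS, stained with annexin V-FITC apoptosis detection kit and analysed by flow cytometry.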

MDA-MB-231 [12] = test: Induction of apoptosis in human MDA-MB-231 cells after 24 to 48 hrs by annexin V-FITC/propidium iodide staining-based flow cytometric analysis; type: functional, cell-based
Mus musculus = test: In vivo inhibition of ERK phosphorylation in tumor of SCID mouse xenografted with human MDA-MB-231 cells at 30 mg/kg/day, po administered for 18 days measured post last dose by immunohistochemical analysis relative to vehicle-treated control; type: functional, organism-based; in short: as §4
[13] = Clearance in Sprague-Dawley rat at 10 mg/kg, po by LC/MS analysis; type: ADME, organism-based; design: dose 10 mg/kg, route oral; conditions: in vivo; in short: as §3
MDA-MB-231 [14] = test: cells; conditions: Homo sapiens, MDA-MB-231, 72 h
MDA-MB-231 [15] = test: Antitumor activity against human MDA-MB-231 cells xenografted in SCID mouse assessed as reduction in number of proliferating cells in tumor at 30 mg/kg/day, po administered for 18 days measured post last dose by Ki67 staining-based assay; type: functional, organism-based; in short: as §4
[16] = biological target: Phosphatidylinositol 4,5-bisphosphate 3-kinase catalytic subunit alpha isoform (Homo sapiens, UniProt P42336); test: Inhibition of human PI3Kalpha; in short: as §1
MDA-MB-231 [17] = test: Induction of apoptosis in human MDA-MB-231 cells assessed as viable cells at 0.3 uM after 48 hrs by annexin V-FITC/propidium iodide staining-based flow cytometric analysis (reference value: 94.4%); type: functional; conditions: MDA-MB-231, 48 h, read-out: Activity
MDA-MB-231 [18] = test: Antitumor activity against human MDA-MB-231 cells xenografted in SCID mouse assessed as tumor growth inhibition at 7.5 to 15 mg/kg/day, po qd administered for 18 days measured every 3 days during compound dosing; type: functional, organism-based
In short: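 SCID mice (5–6 weeks) were injected subcutaneously with 100 μL of exponential-phase MDA-MB-231 cells (5 × 10^7 per mL). They were randomized at 150–200 mm3 tumor volume (6 per group) and dosed orally once daily for 18 days in sterile water with 25% PEG400 plus 5% DMSO, with a vehicle group. Tumor volume (ab2/2) was measured every 3 days.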

MDA-MB-231 [19] = test: Induction of apoptosis in human MDA-MB-231 cells assessed as early apoptotic cells at 0.03 uM after 48 hrs by annexin V-FITC/propidium iodide staining-based flow cytometric analysis (reference value: […]); type: functional
[20] = biological target: Tyrosine-protein kinase Yes (Homo sapiens, UniProt P07947); test: Inhibition of human Yes
In short: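 Recombinant human kinase assayed in Eurofins KinaseProfiler panel; IC50 reported as mean of two independent experiments.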

MDA-MB-231 [21] = test: Antiproliferative activity against human MDA-MB-231 cells assessed as inhibition of colony formation at >0.01 uM after 12 days by crystal violet staining-based assay; type: functional, cell-based
In short: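 MDA-MB-231 cells plated at 5000 per well and treated the next day with vehicle or compound, medium refreshed every 4 days; after 12 days, colonies fixed in methanol, crystal violet stained and photographed.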

MDA-MB-231 [22] = test: Induction of apoptosis in human MDA-MB-231 cells assessed as late apoptotic cells at 0.1 uM after 48 hrs by annexin V-FITC/propidium iodide staining-based flow cytometric analysis (reference value: 4.25%); type: functional
MDA-MB-231 [23] = test: Inhibition of MEK phosphorylation in human MDA-MB-231 cells at 0.001 to 1 uM after 20 hrs by Western blot analysis; type: cell-based; in short: as §5
[24] = Tmax in Sprague-Dawley rat at 10 mg/kg, po by LC/MS analysis; type: ADME, organism-based; design: dose 10 mg/kg, route oral; conditions: in vivo; in short: as §2

Chain of RAC-alpha serine/threonine-protein kinase (P31749 whole entry): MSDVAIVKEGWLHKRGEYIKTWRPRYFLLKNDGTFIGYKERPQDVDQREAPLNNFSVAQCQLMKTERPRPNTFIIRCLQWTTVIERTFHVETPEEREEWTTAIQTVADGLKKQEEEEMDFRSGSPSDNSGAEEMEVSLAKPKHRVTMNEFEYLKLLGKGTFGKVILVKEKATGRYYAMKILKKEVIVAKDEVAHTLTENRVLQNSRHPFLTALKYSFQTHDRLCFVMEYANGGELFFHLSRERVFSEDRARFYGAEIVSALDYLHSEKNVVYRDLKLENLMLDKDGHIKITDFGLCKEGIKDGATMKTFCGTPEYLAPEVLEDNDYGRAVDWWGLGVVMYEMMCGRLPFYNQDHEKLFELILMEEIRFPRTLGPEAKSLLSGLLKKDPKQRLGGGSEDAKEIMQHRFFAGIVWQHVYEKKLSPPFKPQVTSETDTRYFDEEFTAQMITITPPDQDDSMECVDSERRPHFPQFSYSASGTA
Chain of Phosphatidylinositol 4,5-bisphosphate 3-kinase catalytic subunit alpha isoform (P42336 whole entry, canonical isoform): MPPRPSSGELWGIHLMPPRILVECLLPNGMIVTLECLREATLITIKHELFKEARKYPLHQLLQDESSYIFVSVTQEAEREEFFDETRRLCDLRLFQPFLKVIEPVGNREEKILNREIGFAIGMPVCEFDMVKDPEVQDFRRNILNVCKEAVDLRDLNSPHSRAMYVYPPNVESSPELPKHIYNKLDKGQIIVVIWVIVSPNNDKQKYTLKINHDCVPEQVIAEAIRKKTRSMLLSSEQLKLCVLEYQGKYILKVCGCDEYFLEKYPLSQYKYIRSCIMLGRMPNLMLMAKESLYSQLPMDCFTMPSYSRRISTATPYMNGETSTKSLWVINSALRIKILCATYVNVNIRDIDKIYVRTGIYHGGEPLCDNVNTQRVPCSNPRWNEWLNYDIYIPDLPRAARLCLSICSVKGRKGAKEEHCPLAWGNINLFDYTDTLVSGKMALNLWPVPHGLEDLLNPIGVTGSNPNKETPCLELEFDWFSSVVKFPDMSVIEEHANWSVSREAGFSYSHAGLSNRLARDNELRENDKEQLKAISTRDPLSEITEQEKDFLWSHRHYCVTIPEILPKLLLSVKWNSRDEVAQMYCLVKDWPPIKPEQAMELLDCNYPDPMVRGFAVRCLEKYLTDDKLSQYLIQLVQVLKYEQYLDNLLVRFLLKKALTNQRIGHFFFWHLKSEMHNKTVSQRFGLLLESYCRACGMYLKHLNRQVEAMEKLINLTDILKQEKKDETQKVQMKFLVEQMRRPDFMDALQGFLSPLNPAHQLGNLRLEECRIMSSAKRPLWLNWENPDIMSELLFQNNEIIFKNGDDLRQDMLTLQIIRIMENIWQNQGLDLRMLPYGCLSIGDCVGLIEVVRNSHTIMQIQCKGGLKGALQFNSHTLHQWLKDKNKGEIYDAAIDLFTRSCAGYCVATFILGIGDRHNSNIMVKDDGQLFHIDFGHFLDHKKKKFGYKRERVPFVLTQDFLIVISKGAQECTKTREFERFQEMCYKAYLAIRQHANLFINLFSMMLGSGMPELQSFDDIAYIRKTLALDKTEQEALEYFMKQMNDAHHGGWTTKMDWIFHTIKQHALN
Chain of Mitogen-activated protein kinase 1 (P28482 whole entry): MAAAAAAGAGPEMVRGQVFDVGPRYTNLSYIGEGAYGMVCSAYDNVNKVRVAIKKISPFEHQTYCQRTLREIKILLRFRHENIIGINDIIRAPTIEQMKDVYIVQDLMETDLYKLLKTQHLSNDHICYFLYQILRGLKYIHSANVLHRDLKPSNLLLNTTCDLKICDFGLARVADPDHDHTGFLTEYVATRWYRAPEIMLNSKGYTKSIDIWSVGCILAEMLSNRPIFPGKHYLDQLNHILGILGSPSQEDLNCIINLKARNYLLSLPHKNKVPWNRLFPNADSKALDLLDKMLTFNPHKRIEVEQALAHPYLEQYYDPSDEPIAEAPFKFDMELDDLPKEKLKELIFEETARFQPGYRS
Chain of Serine/threonine-protein kinase PAK 1 (Q13153 whole entry): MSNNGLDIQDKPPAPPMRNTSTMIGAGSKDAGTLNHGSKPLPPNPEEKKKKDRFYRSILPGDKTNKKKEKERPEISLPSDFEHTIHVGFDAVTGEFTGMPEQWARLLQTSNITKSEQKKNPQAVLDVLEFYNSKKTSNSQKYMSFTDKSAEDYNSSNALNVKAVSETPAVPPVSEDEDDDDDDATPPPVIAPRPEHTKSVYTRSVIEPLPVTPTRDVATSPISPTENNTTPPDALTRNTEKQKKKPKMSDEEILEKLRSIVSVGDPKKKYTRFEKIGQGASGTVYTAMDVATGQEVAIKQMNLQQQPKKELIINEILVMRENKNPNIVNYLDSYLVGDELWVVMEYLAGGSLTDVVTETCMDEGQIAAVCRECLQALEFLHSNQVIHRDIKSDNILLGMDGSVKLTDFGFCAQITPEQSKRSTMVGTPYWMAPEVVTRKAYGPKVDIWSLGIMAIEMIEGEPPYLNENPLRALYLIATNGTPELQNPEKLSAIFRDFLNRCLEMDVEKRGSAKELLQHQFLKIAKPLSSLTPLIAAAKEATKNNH
Chain of Tyrosine-protein kinase Yes (P07947 whole entry): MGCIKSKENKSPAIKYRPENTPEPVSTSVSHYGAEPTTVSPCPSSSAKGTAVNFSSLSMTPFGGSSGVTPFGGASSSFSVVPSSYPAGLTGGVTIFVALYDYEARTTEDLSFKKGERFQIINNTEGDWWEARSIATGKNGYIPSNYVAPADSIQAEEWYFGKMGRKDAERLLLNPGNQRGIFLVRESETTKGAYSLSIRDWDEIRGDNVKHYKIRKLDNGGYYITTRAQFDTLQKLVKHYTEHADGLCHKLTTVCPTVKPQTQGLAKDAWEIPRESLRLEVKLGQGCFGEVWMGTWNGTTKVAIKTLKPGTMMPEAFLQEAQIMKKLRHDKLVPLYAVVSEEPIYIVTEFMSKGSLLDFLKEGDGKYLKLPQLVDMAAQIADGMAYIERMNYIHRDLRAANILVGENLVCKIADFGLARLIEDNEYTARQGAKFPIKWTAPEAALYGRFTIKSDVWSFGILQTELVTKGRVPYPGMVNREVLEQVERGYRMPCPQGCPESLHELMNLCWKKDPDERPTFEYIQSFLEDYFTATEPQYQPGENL

CCn1nc(C#Cc2cc(C(=O)Nc3ccc(CN4CCN(C)CC4)c(C(F)(F)F)c3)ccc2C)c2c(N)ncnc21
IC50 [1]: > 10000 nM | half-life [2]: 12.8 h | AUC (Rattus norvegicus): 4772.5 µg/L/h | IC50 [3]: > 10000 nM | IC50 (MDA-MB-453): 325 nM | Activity (MDA-MB-231 [4]): Active | IC50 [5]: > 10000 nM | Activity (MDA-MB-231 [6]): 4.85% | Activity (MDA-MB-231 [7]): 15.5% | Activity (MDA-MB-231 [8]): Active | inhibition (MDA-MB-231 [9]): Active | Activity (MDA-MB-231 [10]): 3.92% | viability at 0.03 µM (MDA-MB-231 [11]): 90.5% | Activity (MDA-MB-231 [12]): Dose-dependent effect | inhibition (Mus musculus): Active | CL/F [13]: 35 mL/min/kg | IC50 (MDA-MB-231 [14]): 11 nM | Activity (MDA-MB-231 [15]): Active | IC50 [16]: > 10000 nM | viability at 0.3 µM (MDA-MB-231 [17]): 63.2% | TGI (MDA-MB-231 [18]): Active | Activity (MDA-MB-231 [19]): 3.23% | IC50 [20]: 0.8 nM | inhibition (MDA-MB-231 [21]): Active | Activity (MDA-MB-231 [22]): 15.9% | inhibition (MDA-MB-231 [23]): Active | Tmax [24]: 12 h

Source: ChEMBL document CHEMBL3425429
